The values below come from ChEMBL document CHEMBL2163252, “Azapeptide analogues of the growth hormone releasing peptide 6 as cluster of differentiation 36 receptor ligands with reduced affinity for the growth hormone secretagogue receptor 1a” (J Med Chem, 2012).

For assay [1], the target named is Growth hormone secretagogue receptor type 1 (Homo sapiens, UniProt Q92847). The assay can be described thus: Displacement of [125I]ghrelin expressed in LLC-PK1 cells incubated for 1 hr by gamma counting method. The class given is cell-based. The method in brief: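 Membranes from LLC-PK1 cells transiently transfected with GHS-R1a (CaPO₄; harvested 24 h later; freeze/thaw lysis, 10000g), 10 μg protein/tube. Incubated with ¹²⁵I-ghrelin (40,000 cpm) and competitor 10⁻¹² to 10⁻⁵ M, 1 h at RT, in Tris/MgCl₂/EDTA/bacitracin buffer pH 7.3. Nonspecific binding set with 10⁻⁵ M competitor. Bound separated by filtration on PEI-soaked GF/C filters, gamma counted.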
In general terms: Loss of bound radioactivity is the signal in a displacement assay; it reports binding, not function.

Another assay has as its target Platelet glycoprotein 4 (Rattus norvegicus, UniProt Q07969). The assay can be described thus: Displacement of photoactivatable [125I]-Tyr-Bpa-Ala-Hexarelin from CD36 in Sprague-Dawley rat cardiac membranes incubated for 60 mins by densitometry. The assay is classed as cell membranes, Membrane.

Starred links: 1 amine or outer side, 2 acyl side, 3 side chain; linkers in the order of their positions; H or OH if unused. Non-standard residues stand in square brackets, D forms with d. Residues, ends and D or L forms follow the SMILES beside them. dTrp(2-Me) = Cc1[nH]c2ccccc2c1C[C@@H](N)C(=O)O; azaTyr = O=C(N(Cc1ccc(O)cc1)N[*:1])[*:2]; azaPhe = O=C(N(Cc1ccccc1)N[*:1])[*:2]; X1 = O=C(N(CCc1ccccc1)N[*:1])[*:2]; azaLeu = CC(C)CN(N[*:1])C(=O)[*:2]; azaPro = O=C(N1CCCN1[*:1])[*:2]; Aib = CC(C)(N)C(=O)O; azaGly = NNC(=O)O

Chain of Platelet glycoprotein 4 (Q07969 whole entry): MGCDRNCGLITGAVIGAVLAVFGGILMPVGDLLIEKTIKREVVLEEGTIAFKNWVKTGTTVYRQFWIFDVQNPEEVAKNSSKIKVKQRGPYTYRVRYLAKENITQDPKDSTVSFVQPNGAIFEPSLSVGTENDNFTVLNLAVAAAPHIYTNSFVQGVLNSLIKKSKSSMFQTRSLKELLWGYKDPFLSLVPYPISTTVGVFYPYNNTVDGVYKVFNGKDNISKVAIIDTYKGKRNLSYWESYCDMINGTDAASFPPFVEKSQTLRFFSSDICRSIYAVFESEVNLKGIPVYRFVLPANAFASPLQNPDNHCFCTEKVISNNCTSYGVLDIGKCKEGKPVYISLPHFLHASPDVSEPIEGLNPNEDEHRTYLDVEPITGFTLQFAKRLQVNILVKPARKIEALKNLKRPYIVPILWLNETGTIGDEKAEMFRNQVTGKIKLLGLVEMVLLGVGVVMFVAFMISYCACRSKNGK
Chain of Growth hormone secretagogue receptor type 1 (Q92847 whole entry): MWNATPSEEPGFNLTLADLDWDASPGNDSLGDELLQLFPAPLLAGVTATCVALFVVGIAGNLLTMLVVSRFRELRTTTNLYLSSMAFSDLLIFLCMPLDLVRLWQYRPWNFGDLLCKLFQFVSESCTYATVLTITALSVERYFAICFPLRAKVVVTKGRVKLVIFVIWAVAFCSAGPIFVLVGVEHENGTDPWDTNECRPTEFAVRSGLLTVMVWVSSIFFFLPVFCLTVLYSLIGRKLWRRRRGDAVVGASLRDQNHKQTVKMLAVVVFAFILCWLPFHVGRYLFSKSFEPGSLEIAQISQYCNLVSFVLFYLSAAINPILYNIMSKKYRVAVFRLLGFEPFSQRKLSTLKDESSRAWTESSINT

As usually defined, the IC50 is the concentration that gives 50% inhibition. Read a low IC50 as inhibition by little substance. As to `CC(C)CN(NC(=O)[C@@H](Cc1c[nH]c2ccccc12)NC(=O)[C@@H](N)Cc1cnc[nH]1)C(=O)N[C@@H](Cc1c[nH]c2ccccc12)C(=O)N[C@H](C)C(=O)N[C@@H](CCCCN)C(N)=O` (H-H[dW][azaLeu]W[dA]K-NH2), the values for the IC50 (in assay [1]; at Platelet glycoprotein 4) were over 10 µM and 9.48 µM, respectively. `C[C@H](N)C(=O)NN(Cc1ccc(O)cc1)C(=O)N[C@@H](C)C(=O)N[C@@H](Cc1c[nH]c2ccccc12)C(=O)N[C@H](Cc1ccccc1)C(=O)N[C@@H](CCCCN)C(N)=O` (H-A[azaTyr]AW[dF]K-NH2): the IC50 is over 10 µM in assay [1] and 36.9 µM at Platelet glycoprotein 4. `CC(C)CN(NC(=O)[C@@H](Cc1c[nH]c2ccccc12)NC(=O)[C@H](C)N)C(=O)N[C@@H](Cc1c[nH]c2ccccc12)C(=O)N[C@H](Cc1ccccc1)C(=O)N[C@@H](CCCCN)C(N)=O` returned a half-maximal inhibitory concentration (IC50) at Platelet glycoprotein 4 of 6.66 µM. `C[C@H](NC(=O)[C@@H](Cc1c[nH]c2ccccc12)NC(=O)[C@@H](N)Cc1cnc[nH]1)C(=O)N[C@@H](Cc1c[nH]c2ccccc12)C(=O)N1CCCN1C(=O)N[C@@H](CCCCN)C(N)=O` (H-H[dW]AW[azaPro]K-NH2): the concentration for half-maximal inhibition (IC50) (in assay [1]; on Platelet glycoprotein 4) was over 10 µM in each case.

On to `NCCCC[C@H](NC(=O)[C@@H](Cc1ccccc1)NC(=O)[C@@H]1CCCN1C(=O)NNC(=O)[C@@H](Cc1c[nH]c2ccccc12)NC(=O)[C@@H](N)Cc1cnc[nH]1)C(N)=O`, for which the 50% inhibitory concentration (IC50) (in assay [1]; on Platelet glycoprotein 4) was over 10 µM in each case. For `Cc1[nH]c2ccccc2c1C[C@@H](NC(=O)[C@@H](Cc1c(C)[nH]c2ccccc12)NC(=O)C(C)(C)N)C(N)=O` (H-[Aib]-[dTrp(2-Me)]-[dTrp(2-Me)]-NH2), the IC50 in assay [1] is 0.0629 µM; on Platelet glycoprotein 4, over 10 µM. Turning to `Cc1[nH]c2ccccc2c1C[C@@H](NC(=O)[C@@H](N)Cc1cnc[nH]1)C(=O)N[C@@H](C)C(=O)N[C@@H](Cc1c[nH]c2ccccc12)C(=O)N[C@H](Cc1ccccc1)C(=O)N[C@@H](CCCCN)C(N)=O` [EXAMORELIN] (H-H[dTrp(2-Me)]AW[dF]K-NH2), the half-maximal inhibitory concentration (IC50) in assay [1] was found to be 0.0159 µM. For the compound `C[C@H](NC(=O)[C@@H](Cc1c[nH]c2ccccc12)NC(=O)[C@@H](N)Cc1cnc[nH]1)C(=O)N1CCCN1C(=O)N[C@H](Cc1ccccc1)C(=O)N[C@@H](CCCCN)C(N)=O` (H-H[dW]A[azaPro][dF]K-NH2), the IC50 (in assay [1]; on Platelet glycoprotein 4) was over 10 µM in each case. In the case of `C[C@H](NC(=O)[C@@H](Cc1ccccc1)NC(=O)[C@H](Cc1c[nH]c2ccccc12)NC(=O)[C@H](C)NC(=O)N(Cc1ccccc1)NC(=O)[C@@H](N)Cc1cnc[nH]1)C(N)=O` (H-H[azaPhe]AW[dF]A-NH2), the IC50 on Platelet glycoprotein 4 was over 10 µM.

In the case of `C[C@@H](NC(=O)[C@H](Cc1c[nH]c2ccccc12)NC(=O)NNC(=O)[C@@H](Cc1c[nH]c2ccccc12)NC(=O)[C@@H](N)Cc1cnc[nH]1)C(=O)N[C@@H](CCCCN)C(N)=O` (H-H[dW][azaGly]W[dA]K-NH2), the IC50 (in assay [1]; on Platelet glycoprotein 4) was over 10 µM each time. As to `CC(C)CN(NC(=O)[C@@H](Cc1c[nH]c2ccccc12)NC(=O)[C@@H](N)Cc1cnc[nH]1)C(=O)N[C@@H](C)C(=O)N[C@H](Cc1ccccc1)C(=O)N[C@@H](CCCCN)C(N)=O` (H-H[dW][azaLeu]A[dF]K-NH2), the IC50 in assay [1] is over 10 µM; on Platelet glycoprotein 4 it was 25.9 µM.

On to `C[C@H](NC(=O)N(Cc1ccccc1)NC(=O)C(N)Cc1cnc[nH]1)C(=O)N[C@@H](Cc1c[nH]c2ccccc12)C(=O)N[C@H](Cc1ccccc1)C(=O)N[C@@H](CCCCN)C(N)=O` (stereo partly specified), for which the half-inhibitory concentration (IC50) in assay [1] worked out at 16.1 µM; at Platelet glycoprotein 4 it was 72.4 µM. For `CC(C)CN(NC(=O)[C@@H](Cc1c[nH]c2ccccc12)NC(=O)[C@@H](N)Cc1cnc[nH]1)C(=O)N[C@@H](Cc1c[nH]c2ccccc12)C(=O)N[C@H](Cc1ccccc1)C(N)=O`, in that order: 4.55 µM and 9.01 µM.

For the compound `C[C@H](NC(=O)N(Cc1ccc(O)cc1)NC(=O)[C@@H](N)Cc1cnc[nH]1)C(=O)N[C@@H](Cc1c[nH]c2ccccc12)C(=O)N[C@H](C)C(=O)N[C@@H](CCCCN)C(N)=O` (H-H[azaTyr]AW[dA]K-NH2), the IC50 (in assay [1]; at Platelet glycoprotein 4) was over 10 µM throughout.

On to `C[C@H](NC(=O)[C@@H](Cc1c[nH]c2ccccc12)NC(=O)[C@@H](N)Cc1cnc[nH]1)C(=O)NN(CCc1ccccc1)C(=O)N[C@H](Cc1ccccc1)C(=O)N[C@@H](CCCCN)C(N)=O` (H-H[dW]A[X1][dF]K-NH2), for which the IC50 at Platelet glycoprotein 4 is over 10 µM. `CC(C)CN(NC(=O)[C@@H](Cc1c[nH]c2ccccc12)NC(=O)[C@@H](N)Cc1cnc[nH]1)C(=O)N[C@@H](Cc1c[nH]c2ccccc12)C(N)=O`: the figures for the IC50 (in assay [1]; on Platelet glycoprotein 4) were 85.6 µM and over 10 µM, respectively. For `C[C@H](NC(=O)[C@@H](C)NC(=O)[C@@H](N)Cc1cnc[nH]1)C(=O)NN(Cc1ccccc1)C(=O)N[C@H](Cc1ccccc1)C(=O)N[C@@H](CCCCN)C(N)=O` (H-H[dA]A[azaPhe][dF]K-NH2), in that order: over 10 µM and over 10 µM. For `CC(C)CN(NC(=O)[C@@H](Cc1c[nH]c2ccccc12)NC(=O)CN)C(=O)N[C@@H](Cc1c[nH]c2ccccc12)C(=O)N[C@H](Cc1ccccc1)C(=O)N[C@@H](CCCCN)C(N)=O`, the values for the IC50 (in assay [1]; on Platelet glycoprotein 4) were 5.41 µM and 10.5 µM, respectively. In turn, `CC(C)CN(NC(=O)[C@@H](Cc1c[nH]c2ccccc12)NC(=O)[C@@H](C)N)C(=O)N[C@@H](Cc1c[nH]c2ccccc12)C(=O)N[C@H](Cc1ccccc1)C(=O)N[C@@H](CCCCN)C(N)=O` came in with an IC50 on Platelet glycoprotein 4 of 13.3 µM. Consider `C[C@H](NC(=O)[C@@H](Cc1ccccc1)NC(=O)[C@H](Cc1c[nH]c2ccccc12)NC(=O)[C@H](C)NC(=O)N(Cc1ccc(O)cc1)NC(=O)[C@@H](N)Cc1cnc[nH]1)C(N)=O` (H-H[azaTyr]AW[dF]A-NH2), for which the IC50 (in assay [1]; at Platelet glycoprotein 4) was over 10 µM each time. On to `C[C@H](NC(=O)N1CCCN1C(=O)[C@@H](N)Cc1cnc[nH]1)C(=O)N[C@@H](Cc1c[nH]c2ccccc12)C(=O)N[C@H](Cc1ccccc1)C(=O)N[C@@H](CCCCN)C(N)=O`, for which the IC50 (in assay [1]; on Platelet glycoprotein 4) was over 10 µM in each case.

Consider `C[C@H](NC(=O)N(Cc1ccccc1)NC(=O)[C@@H](N)Cc1cnc[nH]1)C(=O)N[C@@H](Cc1c[nH]c2ccccc12)C(=O)N[C@H](C)C(=O)N[C@@H](CCCCN)C(N)=O` (H-H[azaPhe]AW[dA]K-NH2), for which the IC50 (in assay [1]; on Platelet glycoprotein 4) was over 10 µM throughout. As to `C[C@H](NC(=O)[C@@H](Cc1c[nH]c2ccccc12)NC(=O)[C@@H](N)Cc1c[nH]cn1)C(=O)N[C@@H](Cc1c[nH]c2ccccc12)C(=O)N[C@H](Cc1ccccc1)C(=O)N[C@@H](CCCCN)C(N)=O` (H-H[dW]AW[dF]K-NH2), at Platelet glycoprotein 4, the IC50 is 1.82 µM.

Consider `CC(C)CN(NC(=O)[C@@H](C)NC(=O)[C@@H](N)Cc1cnc[nH]1)C(=O)N[C@@H](Cc1c[nH]c2ccccc12)C(=O)N[C@H](Cc1ccccc1)C(=O)N[C@@H](CCCCN)C(N)=O` (H-H[dA][azaLeu]W[dF]K-NH2), for which the IC50 (in assay [1]; on Platelet glycoprotein 4) was over 10 µM in each case. `C[C@H](NC(=O)[C@@H](Cc1c[nH]c2ccccc12)NC(=O)[C@@H](N)Cc1cnc[nH]1)C(=O)NN(Cc1ccccc1)C(=O)N[C@H](C)C(=O)N[C@@H](CCCCN)C(N)=O` (H-H[dW]A[azaPhe][dA]K-NH2): the half-maximal inhibitory concentration (IC50) (in assay [1]; on Platelet glycoprotein 4) was over 10 µM in each case.

For the compound `C[C@H](NC(=O)[C@@H](Cc1ccccc1)NC(=O)[C@H](Cc1c[nH]c2ccccc12)NC(=O)NNC(=O)[C@@H](Cc1c[nH]c2ccccc12)NC(=O)[C@@H](N)Cc1cnc[nH]1)C(N)=O` (H-H[dW][azaGly]W[dF]A-NH2), the IC50 on Platelet glycoprotein 4 was over 10 µM. Consider `C[C@H](NC(=O)[C@H](C)NC(=O)N(Cc1ccccc1)NC(=O)C(N)Cc1cnc[nH]1)C(=O)N[C@H](Cc1ccccc1)C(=O)N[C@@H](CCCCN)C(N)=O` (stereo partly specified), for which the half-maximal inhibitory concentration (IC50) (in assay [1]; at Platelet glycoprotein 4) was over 10 µM in each case. Take `C[C@H](NC(=O)[C@H](C)NC(=O)N(Cc1ccc(O)cc1)NC(=O)C(N)Cc1cnc[nH]1)C(=O)N[C@H](Cc1ccccc1)C(=O)N[C@@H](CCCCN)C(N)=O` (stereo partly specified): the IC50 (in assay [1]; at Platelet glycoprotein 4) was over 10 µM in each case.

For the compound `CC(C)CN(NC(=O)[C@H](C)NC(=O)[C@@H](Cc1c[nH]c2ccccc12)NC(=O)[C@@H](N)Cc1cnc[nH]1)C(=O)N[C@H](Cc1ccccc1)C(=O)N[C@@H](CCCCN)C(N)=O` (H-H[dW]A[azaLeu][dF]K-NH2), the IC50 at Platelet glycoprotein 4 was over 10 µM.

`C[C@@H](NC(=O)[C@@H](N)Cc1cnc[nH]1)C(=O)NNC(=O)N[C@@H](Cc1c[nH]c2ccccc12)C(=O)N[C@H](Cc1ccccc1)C(=O)N[C@@H](CCCCN)C(N)=O` (H-H[dA][azaGly]W[dF]K-NH2): the half-maximal inhibitory concentration (IC50) (in assay [1]; at Platelet glycoprotein 4) was over 10 µM in each case. Take `CC(C)CN(NC(=O)[C@@H](Cc1c[nH]c2ccccc12)NC(=O)[C@@H]1CCCN1)C(=O)N[C@@H](Cc1c[nH]c2ccccc12)C(=O)N[C@H](Cc1ccccc1)C(=O)N[C@@H](CCCCN)C(N)=O`: the IC50 in assay [1] amounted to 1.17 µM; on Platelet glycoprotein 4, 7.97 µM. Turning to `C[C@H](NC(=O)NNC(=O)[C@@H](Cc1c[nH]c2ccccc12)NC(=O)[C@@H](N)Cc1cnc[nH]1)C(=O)N[C@H](Cc1ccccc1)C(=O)N[C@@H](CCCCN)C(N)=O` (H-H[dW][azaGly]A[dF]K-NH2), the concentration for half-maximal inhibition (IC50) (in assay [1]; on Platelet glycoprotein 4) was over 10 µM in each case. `C[C@H](NC(=O)N(Cc1cccc2ccccc12)NC(=O)C(N)Cc1cnc[nH]1)C(=O)N[C@@H](Cc1c[nH]c2ccccc12)C(=O)N[C@H](Cc1ccccc1)C(=O)N[C@@H](CCCCN)C(N)=O` (stereo partly specified) gave an IC50 at Platelet glycoprotein 4 of over 10 µM. For the compound `NCCCC[C@H](NC(=O)[C@@H](Cc1ccccc1)NC(=O)[C@H](Cc1c[nH]c2ccccc12)NC(=O)N1CCCN1C(=O)[C@@H](Cc1c[nH]c2ccccc12)NC(=O)[C@@H](N)Cc1cnc[nH]1)C(N)=O` (H-H[dW][azaPro]W[dF]K-NH2), the half-maximal inhibitory concentration (IC50) in assay [1] is over 10 µM; on Platelet glycoprotein 4, 9.81 µM. Take `CCC(=O)N[C@H](Cc1c[nH]c2ccccc12)C(=O)NN(CC(C)C)C(=O)N[C@@H](Cc1c[nH]c2ccccc12)C(=O)N[C@H](Cc1ccccc1)C(=O)N[C@@H](CCCCN)C(N)=O`: the IC50 was 3.86 µM in assay [1] and over 10 µM at Platelet glycoprotein 4.
